Compounds with a hit are over-represented: about 4% of the library has one in this group of screens.
Yeast life ext: extends the lifespan of yeast | S. cerevisiae growth with nicotinamide, OD615; deaD strain in restrictive glucose medium | inhibition of the nicotinamide effect, % at 10 µM | 130,000 tested, 0.68% active | AID 775;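 active = inhibition above a set limit, placed 3 SD over the median of all compounds, cut at about 26% in these data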;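 also: 0% = nicotinamide-treated wells and 100% = cells grown without nicotinamide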
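Test system – modified budding yeast, DeaD strain · Compound – single dose 10 µM compound, 0.25% DMSO · Times – culture preincubation 4 h, compound exposure 48 h, both 30 °C · Detection – optical density (absorbance) at 615 nm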
Insulin prom inh: TRM-6 insulin promoter activity inhibition; TRM-6 cells, insulin promoter-eGFP reporter, imaging; reporter expression induced with tamoxifen; inhibition, % at 2 µM; 130,000 tested, 0.9% active; AID 1273;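 active = inhibition above the mean plus 3 SD, with well images judged a real hit on visual review, cut at about 60% in these data, passing the limit was not always enough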
Measles CPE: protection of cells from measles virus | Measles virus-infected cells, CPE protection, absorbance | protection (pct of control), % at 4 µM | 140,000 tested, 1.5% active; in the data active = protection mostly above about 24%, no sharp cut-off; inactive = mostly below about 26%
RAM inhibit: blocks the yeast RAM network | S. cerevisiae dse1pr::URA3 reporter, 5-FOA growth OD615, 2 d; analog-sensitive cbk1-as2 kinase mutant strain | AID 868 | inhibition, % at 50 µM | 190,000 tested, 1.8% active;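 active = inhibition above a set limit, 3 SD over mean compound inhibition, cut at about 8.4% in these data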;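 also: 0% = DMSO-only wells with no growth and 100% = 10 µM 1-NA-PP1 full growth; inhibition rescues growth on 5-FOA so higher OD means more RAM inhibition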
Yeast growth inh: chemicals that inhibit yeast BB579 growth in restrictive medium (lifespan-shortening candidates); S. cerevisiae BB579 growth, OD615, 48 h; inhibition, % at 10 µM; 140,000 tested, 0.51% active;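 active = inhibition above a set limit, 3 SD over the mean compound inhibition, cut at about 44% in these data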
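Material: Saccharomyces cerevisiae DeaD strain BB579, replicative lifespan model yeast; buffer or medium: CSMM-D restrictive synthetic medium containing dextrose (glucose); compound: 10 µM single dose, DMSO 0.25%; timing: 48 h compound exposure at 30 °C after 4 h preincubation; signal: turbidity as optical density at 615 nm; benchmarks: positive control amphotericin B 10 µg/mL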
MDM2 E3 inh: inhibitors of human Mdm2 E3 ubiquitin ligase. AID 1230. 210,000 tested, 0.11% active. Q00987. cell-based MDM2 ubiquitination luciferase reporter, 2 h; 0 = plate control, 100 = twice control, blank-subtracted. signal enhancement, % at 5 µM;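 active = signal enhancement of 30% or more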;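 also: luminescence tracks abundance of the self-degrading MDM2-luciferase fusion protein; higher signal means inhibition of MDM2 E3 ligase activity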
Target sequence (Q00987 whole entry, looked up, the tested form may be a part): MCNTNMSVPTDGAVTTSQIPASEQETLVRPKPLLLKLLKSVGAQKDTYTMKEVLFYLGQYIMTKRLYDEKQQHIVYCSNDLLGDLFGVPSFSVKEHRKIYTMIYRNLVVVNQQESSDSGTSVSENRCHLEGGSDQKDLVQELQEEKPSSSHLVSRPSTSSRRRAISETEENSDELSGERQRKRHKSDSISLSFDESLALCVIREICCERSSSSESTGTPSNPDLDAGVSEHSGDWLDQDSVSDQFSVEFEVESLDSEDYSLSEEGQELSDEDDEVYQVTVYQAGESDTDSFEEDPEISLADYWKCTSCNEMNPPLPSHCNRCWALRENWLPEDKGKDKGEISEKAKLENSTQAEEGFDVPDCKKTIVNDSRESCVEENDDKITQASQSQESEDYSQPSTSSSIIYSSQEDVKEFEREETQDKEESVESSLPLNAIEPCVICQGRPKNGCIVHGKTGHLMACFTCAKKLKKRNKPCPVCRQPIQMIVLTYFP
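Assay system: stable mammalian line carrying autodegrading MDM2–luciferase fusion reporter; Input: 2000 cells in each well; Compound dosing: single-point 5 µM; Schedule: 2 h compound exposure at 37 °C; Signal: SteadyLite luciferase luminescence after 15 min room-temperature reagent incubation; Evaluation: % luminescence enhancement versus blank-corrected plate control mean; Benchmarks: plate controls and plate blanks.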
* hit, by the source's call; . = no result shown.

SMILES	Yeast life ext	Insulin prom inh	Measles CPE	RAM inhibit	Yeast growth inh	MDM2 E3 inh
C[C@@H]1C(=O)O[C@@H]2[C@H](O)C34[C@@H]5OC(=O)C3(O[C@H]3OC(=O)[C@H](O)C34[C@H](C(C)(C)C)[C@H]5O)[C@@]12O (some centres undefined)	-3.6	14.3	20.4*	-0.1	6.2	.
COc1ccc(Cl)cc1C(=O)C1CCCN(Cc2cnc(C)s2)C1 (centres undefined)	.	.	.	0.3	.	-4.3
NC(=O)CN1CC(c2ccccc2)CC1=O (centres undefined)	-4.5	.	39.0*	1.4	17.1	-14.5
COc1ccc(C(=O)CN2CCOCC2)cc1F	-4.3	81.8*	3.5	2.1	10.3	-15.0
N#CC1=C(N)Oc2c(c(=O)oc3ccccc23)C1c1cccnc1 (centres undefined)	-4.7	18.5	19.1	-0.6	-13.9	-22.5
Cc1ccc(-c2nc3ccccc3c(=O)n2-c2cccnc2)cc1	14.5	-14.8	9.4	1.2	1.9	34.4*
O=C(/C=C/c1c[nH]c2ccccc12)c1c(O)n(CCc2ccccc2)c(=O)[nH]c1=O	.	.	.	.	.	-15.7
CCOC(=O)c1ccc(N=Cc2c(O)n(-c3ccc(OC)cc3)c(=S)[nH]c2=O)cc1	.	16.7	.	4.1	.	-17.9
O=C(Cn1cc(C(=O)c2ccccc2)c2ccccc21)NCc1ccco1	9.3	20.0	5.6	0.6	-39.1	-7.7
COCCCn1c(-c2ccc(OC)cc2)cc(C(=O)NC2CCCCCCC2)c1C	2.4	44.0	14.0	10.7*	-31.4	-3.6
NC1=Nc2ccccc2Oc2ccccc21	2.4	-20.8	2.2	-0.8	-5.2	-13.4
Cc1nc2c(=O)n(C)c(=O)nc-2n(C)n1	.	-155.2	9.2	-1.1	-21.8	-9.0
CCC(=Nc1ccc2c(c1)CCC2)c1c(O)n(-c2ccc(OC)cc2)c(=O)[nH]c1=O	.	.	.	.	.	-11.3
Cc1c(C(=O)Nc2ccccc2)cc(-c2ccccc2)n1CCCN1CCOCC1	.	.	.	.	.	-13.7
COc1ccc(OC)c(NP(=O)(Oc2ccc(Cl)cc2)Oc2ccc(Cl)cc2)c1	2.6	0.0	12.2	11.4*	-27.6	-14.2
CCCCN1C(=O)NC(=O)/C(=C/c2cnc(SC)nc2)C1=O	15.8	-2.3	51.0*	-0.7	-20.6	-14.3
CCC(C)N1C(=O)/C(=C\c2cc3c4c(c2)CCCN4CCC3)C(=O)NC1=S (centres undefined)	30.3*	11.1	5.5	3.1	-36.1	-5.2
CC1CCN(C(=O)CCl)CC1	7.1	38.5	4.3	2.0	-46.3	-8.8
Cc1ccc(N2C(=O)NC(=O)/C(=C/c3ccc(-c4ccc(C(=O)O)c(Cl)c4)o3)C2=O)cc1	.	-20.0	.	10.8*	.	20.0
CN(C)CCN=Cc1c(O)n(CCC2=CCCCC2)c(=O)[nH]c1=O	-2.0	.	33.0*	0.7	-41.1	-5.8
O=C(c1ccco1)c1cn(Cc2ccc(Cl)cc2)c2ccccc12	-0.6	-19.4	2.2	11.1*	-38.8	2.8
CN(C(=O)Oc1cccc2cccnc12)c1ccccc1	-2.6	.	18.2	0.2	-12.7	-12.4
CCn1cc(C(=O)O)c(=O)c2ccc(C)nc21	64.1*	-9.1	15.2	-0.8	-17.7	2.6
CN(C(=O)Oc1ccc(Cl)c2cccnc12)c1ccccc1	2.8	-66.7	30.9*	1.1	-54.6	2.1
O=C(NCc1ccc(C(=O)N2CCC3(CC2)OCCO3)cc1)c1cccc(Br)c1	-21.7	-226.7	26.1*	-0.9	-25.5	6.9
SMILES	Yeast life ext	Insulin prom inh	Measles CPE	RAM inhibit	Yeast growth inh	MDM2 E3 inh
CC1(c2ccc(Cl)cc2Cl)OCC(Cn2cncn2)O1 (centres undefined)	.	.	.	2.2	.	.
CCCC1COC(Cn2cncn2)(c2ccc(Cl)cc2Cl)O1 (centres undefined)	-23.0	18.9	15.8	-1.2	93.5*	5.5
COc1ccccc1OCCCn1cc(C(=O)c2ccco2)c2ccccc21	-0.9	-64.5	2.9	10.3*	-34.2	-1.8
CCC(C)N1C(=O)/C(=C\c2ccc(N3CCCCCC3)cc2)C(=O)NC1=S (centres undefined)	8.0	0.0	12.2	6.4	-57.0	-3.8
CCOc1cc(C2C(C#N)=C(N)Oc3c2c(=O)oc2ccccc32)ccc1OC(=O)c1cccs1 (centres undefined)	4.7	.	10.7	8.9*	-23.8	-16.2
CN1CC=C2C(C#N)=C(N)C(C#N)(C#N)C(c3ccncc3)C2C1 (centres undefined)	15.2	-384.2	44.8*	2.1	-28.0	-12.4
CCNC(=O)NC(=O)C(C)OC(=O)c1c(C)nn(Cc2ccccc2Cl)c1Cl (centres undefined)	2.5	-56.0	7.3	3.8	-17.9	-0.3
CC[N+](C)(CC)CCCOC(=O)C(O)(c1ccccc1)C1CCCCC1 (centres undefined)	.	27.8	32.4*	0.1	-32.3	-8.4
CSc1ncc(/C=C2/C(=O)NC(=O)N(C)C2=O)cn1	-9.1	.	2.6	0.1	-23.2	1.9
O=C1CCCN1CC#CCN1CCCC1	.	.	.	.	.	-9.4
CSc1ncc(Cl)c(C(=O)O)n1 (tested in a mixture with another compound)	3.9	6.7	9.7	0.7	-27.8	-11.4
Cc1ccc(N2C(=O)NC(=O)/C(=C\c3ccoc3)C2=O)cc1	.	.	.	-1.8	.	-7.9
CCCCC1C(=O)NC(=S)NC1=O	0.9	36.7	7.4	1.6	-38.2	.
O=C(Nc1ccccc1)c1cccn(Cc2ccccc2)c1=O	.	.	.	9.2*	.	-18.8
N=Cc1c(O)n(-c2ccc(C34CC5CC(CC(C5)C3)C4)cc2)c(=O)[nH]c1=O	-1.6	.	1.7	-0.9	-25.4	1.5
CN1CSC(=S)N(C)C1	-31.2	67.9*	3.4	0.0	85.5*	-5.4
COc1cccc(C2CC3C(=O)C=CC2N3Cc2ccccc2)c1 (centres undefined)	59.5*	3.0	6.0	0.8	-37.5	-1.9
COc1ccc(N=Cc2c(O)n(-c3ccc(C)cc3)c(=O)[nH]c2=O)cc1	.	83.3*	.	6.7	.	-4.1
Cc1ccccc1NC(=O)NCCN1CC1	.	.	.	.	.	-0.8
CC1(C)C[C@H]2C=C(C=O)[C@]3(C=O)C[C@]3(C)[C@H]2C1	-12.2	-277.3	-0.8	-2.4	99.8*	-25.2
Cc1cccc(NP(C)(=O)c2nc3c(s2)CCCC3)c1 (centres undefined)	7.5	44.4	2.4	1.5	-18.9	-2.6
COc1ccc(NP(=O)(Oc2ccc(Cl)cc2)Oc2ccc(Cl)cc2)cc1OC	3.1	29.6	18.0	9.5*	-27.4	-4.3
CCn1nc(-c2ccccc2)nc2c(=O)n(C)c(=O)nc1-2	-14.4	.	5.4	-0.9	100.0*	-5.4
O=c1c2ccccc2nc(CNc2ccccc2)n1-c1ccccc1	.	.	.	.	.	-4.4
O=C(CNC1CCCC1)Nc1ccc(N2CCCCCC2)cc1	.	.	.	0.8	.	-7.3

Assay outcomes as filed in PubChem BioAssay.
